Format in all cases: functional
The test system of assay [1] is Mycobacterium tuberculosis. In words: Antitubercular activity against Multidrug-resistant Mycobacterium tuberculosis clinical isolate PT12 assessed as bacterial growth inhibition incubated for 7 days by resazurin dye based assay. The following applies: PT12, 168 h, time 7 day. For orientation: Alamar Blue is a resazurin reagent that responds to reducing activity.
Assay [2] has as its system Mycobacterium tuberculosis. In words: Antitubercular activity against Multidrug-resistant Mycobacterium tuberculosis clinical isolate PT20 assessed as bacterial growth inhibition incubated for 7 days by resazurin dye based assay. The following applies: PT20, 168 h, time 7 day.
Assay [3] relates to Mycobacterium tuberculosis. Nature of the assay: Antitubercular activity against Multidrug-resistant Mycobacterium tuberculosis qcrB-T313A mutant assessed as bacterial growth inhibition incubated for 7 days by resazurin dye based assay. The following applies: time 7 day. In short, it runs like this: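 MIC measured against a spontaneous mutant selected for resistance to 2-(quinolin-4-yloxy)acetamides, with a fully sequenced genome and a single qcrB change (ACC to GCC at nucleotide 937, T313A substitution).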

The subject of assay [4] is Mycobacterium tuberculosis. Nature of the assay: Antitubercular activity against Multidrug-resistant Mycobacterium tuberculosis clinical isolate PT2 assessed as bacterial growth inhibition incubated for 7 days by resazurin dye based assay. The following applies: PT2, 168 h, time 7 day.

Molecules are shown by their SMILES. Values after ≈ are worked out from the molar mass of the structure shown.

As usually defined, the MIC is the least concentration at which growth counts as inhibited.

Turning to `CCc1cc(OCC(=O)Nc2ccc(N3CCCCC3)cc2)c2cc(OC)ccc2n1`, the minimal inhibitory concentration (MIC) in assay [1] was 0.19 µM (≈ 0.0797 µg/mL); in assay [2], less than 0.04 µM; in assay [3], greater than 23.8 µM; in assay [4], less than 0.04 µM.
As for `COc1ccc2nc(C)cc(OCC(=O)Nc3ccc(N4CCCCC4)cc3)c2c1`, the minimal inhibitory concentration (MIC) was 0.19 µM (≈ 0.077 µg/mL) in assay [1], less than 0.04 µM in assay [2], greater than 24.7 µM in assay [3] and less than 0.04 µM in assay [4].
For the compound `NNC(=O)c1ccncc1` [ISONIAZID], the results for the MIC in assay [1] and in assay [3] were 146 µM (≈ 20 µg/mL) and 2.3 µM (≈ 0.315 µg/mL), respectively.
For the compound `CO[C@H]1/C=C/O[C@@]2(C)Oc3c(C)c(O)c4c(O)c(c(/C=N/N5CCN(C)CC5)c(O)c4c3C2=O)NC(=O)/C(C)=C\C=C\[C@H](C)[C@H](O)[C@@H](C)[C@@H](O)[C@@H](C)[C@H](OC(C)=O)[C@@H]1C` [RIFAMPIN], the MIC in assay [1], in assay [2] and in assay [4] was greater than 48.6 µM each time.

These data come from ChEMBL document CHEMBL5120974, “Antitubercular Activity of Novel 2-(Quinoline-4-yloxy)acetamides with Improved Drug-Like Properties” (ACS Med Chem Lett, 2022).
